Experimental data taken from ChEMBL document CHEMBL4400509, “Conversion of Quinazoline Modulators from Inhibitors to Activators of β-Glucocerebrosidase” (J Med Chem, 2019).
Activity calls are given as the source filed them. The calls are words filed in the database; no cut-off is given here.

Columns and labels:
[1] = biological target: T1, Lysosomal acid glucosylceramidase (Homo sapiens, UniProt P04062); assay: Activation of wild type recombinant human lysosomal beta-glucocerebrosidase using 4-methylumbelliferyl-beta-D-glucopyranoside as substrate preincubated for 5 mins followed by substrate addition and measured after 30 mins by fluorescence assay
T1 sequence (P04062 whole entry): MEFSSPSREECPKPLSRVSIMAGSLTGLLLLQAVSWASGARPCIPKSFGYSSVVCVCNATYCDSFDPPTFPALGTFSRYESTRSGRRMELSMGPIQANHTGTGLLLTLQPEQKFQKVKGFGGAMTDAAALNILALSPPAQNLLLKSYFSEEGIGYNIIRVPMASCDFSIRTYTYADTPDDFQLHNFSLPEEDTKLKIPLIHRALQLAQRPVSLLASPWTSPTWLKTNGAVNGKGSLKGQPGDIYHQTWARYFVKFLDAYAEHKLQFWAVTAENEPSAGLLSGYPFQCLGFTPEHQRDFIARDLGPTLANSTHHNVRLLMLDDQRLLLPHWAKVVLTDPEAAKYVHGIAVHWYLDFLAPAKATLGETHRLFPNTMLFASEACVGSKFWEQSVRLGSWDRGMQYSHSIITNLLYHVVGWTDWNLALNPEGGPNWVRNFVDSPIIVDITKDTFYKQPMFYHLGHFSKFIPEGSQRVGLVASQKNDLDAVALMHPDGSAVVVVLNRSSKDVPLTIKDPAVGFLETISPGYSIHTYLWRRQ
Procedure, shortened: (§1)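 Recombinant wild-type human GCase (velaglucerase alfa), 7.5 nM final, in 50 mM citric acid/176 mM K2HPO4/0.01% Tween-20, pH 5.9. Enzyme was preincubated 5 min at room temperature with compound (12-point series, 48 nM–100 μM final). 4MU-β-Glc (1.5 mM final) was added, and the reaction ran 30 min at 37 °C. It was stopped with 1 M NaOH/1 M glycine, pH 10, and read at ex 365/em 440 nm. Triplicate, mean.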

[2] = biological target: T2, Lysosomal acid glucosylceramidase (Homo sapiens) (UniProt P04062); assay: Activation of wild type recombinant human lysosomal beta-glucocerebrosidase at 0.048 to 100 uM using 4-methylumbelliferyl-beta-D-glucopyranoside as substrate preincubated for 5 mins followed by substrate addition and measured after 30 mins by fluorescence assay relative to control; procedure, shortened: as §1
T2 sequence (whole entry): T1 sequence (P04062 whole entry)

[3] = biological target: T1, Lysosomal acid glucosylceramidase; assay: Inhibition of wild type recombinant human lysosomal beta-glucocerebrosidase using 4-methylumbelliferyl-beta-D-glucopyranoside as substrate preincubated for 5 mins followed by substrate addition and measured after 30 mins by fluorescence assay
Homo sapiens = species: Homo sapiens; assay: Induction of post-ER GCase activity in fibroblast cells harboring N370S/84GG double mutant derived from Gaucher's disease patient at 25 uM using PFB-FDGlu as substrate preincubated for 3 days followed by substrate addition and measured after 1 hr for every 20 mins in presence of bafilomycin by fluorescence assay; format: cell-based
Fibroblast = assay: Induction of post-ER GCase level in fibroblast cells harboring N370S/84GG double mutant derived from Gaucher's disease patient at 25 uM by immunoblotting analysis; format: functional, cell-based; conditions: Homo sapiens
Procedure, shortened: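 N370S/84GG patient fibroblasts, compound-treated 3 days (DMSO 0.1% v/v vehicle) and lysed in 1% Triton X-100. Lysates were left undigested or digested with Endo H or PNGase F. They were then immunoblotted for GCase with GAPDH as loading control, and post-ER form was taken as Endo H-resistant band. n = 4.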

SMILES | AC50 ([1]; read-out: AC50) [µM] | Emax [2] | further results
CN(CCOCc1ccccc1)c1nc(-c2cccnc2)nc2ccccc12 | 16.9 | 394% | 
c1ccc(COCCNc2nc(-c3cccnc3)nc3ccccc23)cc1 |  |  | IC50 [3]: 7.3 µM
c1cncc(-c2nc(N3CCCOCC3)c3ccccc3n2)c1 | 44.1 | 423% | 
CN(c1nc(-c2cccnc2)nc2ccccc12)C1CCCC1 | 6.36 | 149% | 
CCN(CCOc1ccccc1)c1nc(-c2cccnc2)nc2ccccc12 | 5.38 | 478% | 
CN(Cc1cnc2ccccc2n1)c1nc(-c2cccnc2)nc2ccccc12 | 1.63 | 674% | 
CN(CCOc1ccccc1)c1nc(-c2ccco2)nc2ccccc12 | 21.7 | 229% | 
CN(CCc1ccccc1)c1nc(-c2cccnc2)nc2ccccc12 | 1.39 | 126% | 
c1ccc(C2CCCN(c3nc(-c4cccnc4)nc4ccccc34)C2)cc1 (configuration not stated) | 4.66 | 130% | 
c1ccc(OCCCNc2nc(-c3cccnc3)nc3ccccc23)cc1 |  |  | IC50 [3]: 2.54 µM
CN(CCOc1ccccc1)c1nc(-c2ccsc2)nc2ccccc12 |  | inactive | AC50 [1]: Not Active
CN(Cc1ccc2nsnc2c1)c1nc(-c2cccnc2)nc2ccccc12 | 1.84 | 337% | 
CC(COc1ccccc1)Nc1nc(-c2cccnc2)nc2ccccc12 (configuration not stated) |  |  | IC50 [3]: 1.88 µM
CN(c1nc(-c2cccnc2)nc2ccccc12)[C@@H]1CCc2ccccc2C1 |  |  | IC50 [3]: 5.87 µM
c1ccc(CC2CCCN(c3nc(-c4cccnc4)nc4ccccc34)C2)cc1 (configuration not stated) | 5.18 | 160% | 
c1ccc(OCCN(CC2CC2)c2nc(-c3cccnc3)nc3ccccc23)cc1 |  | inactive | AC50 [1]: Not Active
CN(C[C@@H]1COc2ccccc2O1)c1nc(-c2cccnc2)nc2ccccc12 | 2.37 | 296% | 
CN1Cc2ccc(CN(C)c3nc(-c4cccnc4)nc4ccccc34)cc2C1 | 14.9 | 428% | 
CN(Cc1ccc2ccccc2c1)c1nc(-c2cccnc2)nc2ccccc12 | 3.8 | 155% | 
CN(CCOc1ccccc1)c1nc(-c2ccccn2)nc2ccccc12 | > 50 |  | 
CN(Cc1ccc2c(c1)OCCO2)c1nc(-c2cccnc2)nc2ccccc12 | 4.88 | 488% | 
CN(CCCCc1ccccc1)c1nc(-c2cccnc2)nc2ccccc12 | 3.99 | 190% | 
c1ccc(CC2CCCCN2c2nc(-c3cccnc3)nc3ccccc23)cc1 (configuration not stated) | 4.47 | 364% | 
OC[C@H]1CNC[C@@H](O)[C@@H]1O |  |  | Activity (Homo sapiens): inactive; Activity (Fibroblast): inactive
CN(c1nc(-c2cccnc2)nc2ccccc12)C1CCCCCC1 |  |  | IC50 [3]: 9.94 µM
c1ccc(OC2CCN(c3nc(-c4cccnc4)nc4ccccc34)C2)cc1 (configuration not stated) | 1.17 | 276% | 

SMILES | AC50 ([1]; read-out: AC50) [µM] | Emax [2] | further results
CC(COc1ccccc1)N(C)c1nc(-c2cccnc2)nc2ccccc12 (configuration not stated) | 7.52 | 345% | 
CN(c1nc(-c2cccnc2)nc2ccccc12)[C@H]1CCc2ccccc2C1 |  |  | IC50 [3]: 0.43 µM
CN(CCOc1ccccc1)c1nc(-c2ccoc2)nc2ccccc12 | 1.68 | 145% | 
CN(CCOc1ccccc1)c1nc(-c2ccncc2)nc2ccccc12 | 2.89 | 690% | 
CN(CCOc1ccccc1)c1nc(-c2cccs2)nc2ccccc12 |  | inactive | AC50 [1]: Not Active
c1ccc(O[C@H]2CCCN(c3nc(-c4cccnc4)nc4ccccc34)C2)cc1 | 4.75 | 237% | 
CC(CNc1nc(-c2cccnc2)nc2ccccc12)Oc1ccccc1 (configuration not stated) |  |  | IC50 [3]: 4.24 µM
CN(Cc1ccc2c(c1)OCO2)c1nc(-c2cccnc2)nc2ccccc12 | 1.63 | 160% | 
CN(Cc1nc2ccccc2s1)c1nc(-c2cccnc2)nc2ccccc12 | 6.9 | 517% | 
CC(CN(C)c1nc(-c2cccnc2)nc2ccccc12)Oc1ccccc1 (configuration not stated) | 8.97 | 390% | 
CN(CCOc1ccccc1)c1nc(-c2cncnc2)nc2ccccc12 | 0.89 | 634% | 
c1ccc(O[C@@H]2CCCN(c3nc(-c4cccnc4)nc4ccccc34)C2)cc1 | 3.65 | 302% | 
CN(CCOc1ccccc1)c1nc(-c2ccccc2)nc2ccccc12 |  | inactive | AC50 [1]: Not Active
CN(c1nc(-c2cccnc2)nc2ccccc12)C1CCCCC1 | 2.36 | 137% | 
c1ccc(OCCNc2nc(-c3cccnc3)nc3ccccc23)cc1 | 1.56 | 140% | 
CN(c1nc(-c2cccnc2)nc2ccccc12)C1CCCCCCC1 |  |  | IC50 [3]: 8.38 µM
c1cncc(-c2nc(N3CCOc4ccccc4C3)c3ccccc3n2)c1 | 9.74 | 438% | 
CN(Cc1nc2ccccc2o1)c1nc(-c2cccnc2)nc2ccccc12 | 16.1 | 643% | 
CN(CCOc1ccccc1)c1nc(-c2cccnc2)nc2ccccc12 | 2.3 to 3.55 | 552 to 761% | 
CCCN(CCOc1ccccc1)c1nc(-c2cccnc2)nc2ccccc12 | 3.18 | 132% | 
CN(CCCOc1ccccc1)c1nc(-c2cccnc2)nc2ccccc12 | 6.16 | 208% | 
CN(CCCc1ccccc1)c1nc(-c2cccnc2)nc2ccccc12 |  | 223% | 
CN(Cc1nc2ccccc2[nH]1)c1nc(-c2cccnc2)nc2ccccc12 | 7.92 | 197% | 
c1cncc(-c2nc(N3CCc4[nH]c5ccccc5c4C3)c3ccccc3n2)c1 |  | inactive | AC50 [1]: Not Active
c1cncc(-c2nc(N3CCc4c([nH]c5ccccc45)C3)c3ccccc3n2)c1 | 4.27 | 175% | 
